The source of these data is ChEMBL document CHEMBL1123904, “Synthesis, structure, and biological activity of certain 2-deoxy-beta-D-ribo-hexopyranosyl nucleosides and nucleotides” (J Med Chem, 1987).

Substrate in series [1]: Nc1nc(N)c2ncn(C3CC(O)C(O)C(CO)O3)c2n1
In words: (§1) Kinetic parameters for adenosine deaminase (ADase) was determined. The essentials:
(§2)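 Calf intestine adenosine deaminase; substrate and inhibitor kinetic parameters measured spectrophotometrically.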

Substrate in series [2]: Nc1ncnc2c1ncn2C1CC(O)C(O)C(CO)O1
The description is as §1. The essentials:
as §2

Substrate in series [3]: Nc1ncnc2c1ncn2[C@@H]1O[C@H](CO)[C@@H](O)[C@H]1O
The series is described as §1. The method in brief: as §2

B1: Adenosine deaminase (Bos taurus), P56658 (protein)
chain: MAQTPAFNKPKVELHVHLDGAIKPETILYYGRKRGIALPADTPEELQNIIGMDKPLSLPEFLAKFDYYMPAIAGCREAVKRIAYEFVEMKAKDGVVYVEVRYSPHLLANSKVEPIPWNQAEGDLTPDEVVSLVNQGLQEGERDFGVKVRSILCCMRHQPSWSSEVVELCKKYREQTVVAIDLAGDETIEGSSLFPGHVKAYAEAVKSGVHRTVHAGEVGSANVVKEAVDTLKTERLGHGYHTLEDATLYNRLRQENMHFEVCPWSSYLTGAWKPDTEHPVVRFKNDQVNYSLNTDDPLIFKSTLDTDYQMTKNEMGFTEEEFKRLNINAAKSSFLPEDEKKELLDLLYKAYGMPSPASAEQCL
By Km is commonly meant the concentration of substrate that gives half-maximal velocity. Turning to B1, the values for the Km in series [1], in series [2] and in series [3] were 900 µM, 57 µM and 31 µM, respectively.
